ATG4B inh: inhibitors of human ATG4B cysteine protease; ATG4B cleavage of LC3-PLA2, NBD-HPC fluorescence, 1 h; inhibition, % at 8.33 µM; hit rate 0.51% among 340,000; in the data active = inhibition above about 40%
VIM-2 inh: blocks Pseudomonas aeruginosa VIM-2 metallo-beta-lactamase | purified VIM-2, nitrocefin hydrolysis, epi-absorbance fluorescence | inhibition, % at 5.6 µM | hit rate 0.89% among 290,000;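 active = inhibition above the mean of all tested compounds plus 3 SD, cutoff set per screening run, cut at about 7.5% in these data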;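 also: red hydrolysis product quenches plate fluorescence so inhibitors raise well fluorescence; 0% = enzyme with DMSO and 100% = DMSO without enzyme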
IMP-1 inh-1: inhibitors of Pseudomonas aeruginosa IMP-1 metallo-beta-lactamase; purified IMP-1, nitrocefin hydrolysis, epi-absorbance fluorescence; AID 1556; inhibition, % at 5.6 µM; hit rate 0.45% among 290,000;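 active = inhibition above the mean plus 3 SD of all compounds in the same screening run, cut at about 4.5% in these data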;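 also: 0% = IMP-1 with DMSO and 100% = DMSO wells lacking enzyme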
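system = purified recombinant IMP-1 beta-lactamase | amount = 0.2 nM IMP-1, as dispensed | medium = HEPES buffer pH 7.1 with ZnSO4 and Brij 35 | times = 25 °C, 15 min preincubation, 25 min reaction | detection = plate fluorescence quenching by hydrolysis product, ex 480/em 530 nm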
beta cell repl: MIN6 beta-cell proliferation induction; hit rate 0.29% among 330,000; proliferation, % at 10 µM; MIN6 cells proliferation, ATPlite luminescence, 48 h; cells starved in 0.2% serum; 100% = growth in 10% serum; AID 2380;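 active = compounds whose signal lies at least 3.5 SD above the mean of all wells on their plate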;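 also: 0% = DMSO-treated cells in low-serum medium and 100% = 10% serum control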
PvdQ acylase: blocks Pseudomonas aeruginosa PvdQ acylase activity. purified PvdQ acylase, fluorescence plate reader. hit rate 0.063% among 340,000. AID 488965. inhibition, % at 10 µM; in the data active = inhibition above about 30%, passing the limit was not always enough;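 also: 0% = vehicle neutral wells and 100% = reference inhibitor wells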
HKDC1 inh: inhibitors of human hexokinase HKDC1; hit rate 0.16% among 340,000; recombinant HKDC1, G6PDH/diaphorase resazurin coupled fluorescence; AID 493160; inhibition, % at 20 µM; Q2TB90;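 active = inhibition above about 35% when tested at 20 µM, limit read from the data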;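 also: plate controls were DMSO wells with enzyme for no effect and DMSO wells lacking enzyme for full effect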
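Test system: recombinant HKDC1 (HK5) hexokinase enzyme, produced in-house / Doses: 20 µM test compound, 1% DMSO / Timing: 90 min, room temperature / Detection: G6PDH/diaphorase-coupled fluorescence, 1 mM NADP, 100 µM resazurin, 525/613 nm / Control set: DMSO wells with and without enzyme mix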
IMP-1 inh-2: selectivity counter-screen for VIM-2 inhibitors: IMP-1 metallo-beta-lactamase inhibitors. shares compounds with VIM-2 inh. purified IMP-1, nitrocefin hydrolysis, epi-absorbance fluorescence. inhibition, % at 5.6 µM. 1,300 tested, under 10 active. AID 1856; call rule not given here;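 also: 0% = enzyme with vehicle and 100% = vehicle without enzyme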
VIM-2 FRET inh: counter-screen for VIM-2 inhibitors: epi-absorbance artifacts via FRET; shares compounds with VIM-2 inh; purified VIM-2, CCF2 FRET substrate hydrolysis; inhibition, % at 5.6 µM; hit rate 23% among 1,300; AID 1857;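 active = inhibition above the mean of all tested compounds plus 3 SD, cut at about 19% in these data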;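 also: 0% = VIM-2 plus DMSO and 100% = no enzyme wells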
TEM-1 inh: TEM-1 inhibition, counter-screen for VIM-2 inhibitors. hit rate 3% among 1,300. inhibition, % at 5.6 µM. shares compounds with VIM-2 inh. AID 1866. Purified TEM-1, nitrocefin hydrolysis, epi-absorbance fluorescence;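 active = inhibition above that campaign's mean inhibition plus 3 SD, cut at about 0.46% in these data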;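 also: 0% = TEM-1 with DMSO and 100% = TEM-1 with 100 µM potassium clavulanate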
VIM-2 inh conf: confirmation of P. aeruginosa VIM-2 metallo-beta-lactamase inhibitors; shares compounds with VIM-2 inh; purified VIM-2, nitrocefin hydrolysis, epi-absorbance; inhibition, % at 5.6 µM; hit rate 96% among 1,300;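 active = inhibition of the VIM-2 beta-lactamase enzyme above about 11% from the earlier first-round screen, limit read from the data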;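 also: 0% = VIM-2 with DMSO and 100% = buffer wells without enzyme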
Starred values were filed as active, the others as inactive; / = not tested or not shown. Rows were chosen to be rich in hits. Some 2% of all compounds tested hit in one or more screens of this group.

SMILES	ATG4B inh	VIM-2 inh	IMP-1 inh-1	beta cell repl	PvdQ acylase	HKDC1 inh	IMP-1 inh-2	VIM-2 FRET inh	TEM-1 inh	VIM-2 inh conf
Cn1c(SCC(=O)N2CCc3ccccc3C2)nnc1-c1ccncc1	6	-6	-4	0	-12	-3	/	/	/	/
Cc1c(OC(C)C(=O)NCc2ccccn2)ccc2c3c(c(=O)oc12)CCC3 (stereo not drawn)	2	19*	-1	1	-8	-5	-2	2	-5	28*
CCCc1cc(=O)oc2c3c(cc(OCC(=O)N4CCC[C@H]4C(=O)O)c12)OC(C)(C)CC3	-11	45*	0	-1	0	0	-3	71*	-5	50*
Cc1cc(OCC(=O)NC2CC(C)(C)NC(C)(C)C2)c2c(C)c(C)c(=O)oc2c1	6	14*	1	-1	2	-3	-4	2	-7	18*
CCOc1ccc(Nc2ccnc3cc(Cl)ccc23)cc1	4	-2	-3	-3	8	-8	/	/	/	/
CCN(Cc1ccccc1)S(=O)(=O)c1ccc(S(=O)(=O)N(Cc2cccc(OC)c2)CC2CCCO2)cc1 (stereo not drawn)	7	-3	-4	-1	13	-4	/	/	/	/
CCC(C)Nc1cc(C)c(C#N)c2nc3ccccc3n12 (stereo not drawn)	-3	28*	-4	4	-18	3	-4	-12	-8	38*
Cc1ccc(C(=O)Nc2cccc3ccccc23)cc1	-2	-3	-3	-1	6	0	/	/	/	/
COc1ccc(CN(C#N)c2nc(C)cc(C)n2)cc1	-4	-1	-3	-1	3	-3	/	/	/	/
Cc1cc(OCC(=O)Nc2ccc(CN3CCOCC3)cc2)c2c(C)c(C)c(=O)oc2c1	1	33*	-1	-2	-19	-1	-4	-1	-8	40*
Cc1sc2ncnc(Sc3ccccc3C(=O)O)c2c1C	-3	7	-2	0	-4	5	/	/	/	/
C[C@@]12CCC=C[C@H]1[C@H](c1ccc3ccccc3c1)N(Cc1ccccc1)C2=O	17	/	/	-8	3	4	/	/	/	/
Cc1cc(NCC2CCCO2)n2c(nc3ccccc32)c1C#N (stereo not drawn)	-13	13*	-2	4	-1	12	-2	-9	-4	38*
Cc1nc(S(=O)(=O)N2CCOCC2)c(C#N)c(C)c1Cl	-6	-2	-4	0	0	0	/	/	/	/
Cc1ccc2nc3c(cc(C(=O)NC4CCCC4)c(=N)n3CCCn3ccnc3)c(=O)n2c1	/	29*	0	-1	/	/	-4	-17	-5	68*
CCC(C)(C(=O)NC1CCCC1)N(Cc1ccco1)C(=O)c1ccccn1 (stereo not drawn)	-11	-4	-5	4	-5	-5	/	/	/	/
O=C(O)C(C(=O)O)=C1C2CC3CC(C2)CC1C3	2	39*	-3	1	-15	-7	-1	64*	-3	48*
O=[N+]([O-])c1ccc(C23CC4CC(CC(O)(C4)C2)C3)cc1	/	15*	-1	/	/	/	-3	34*	-5	22*
CC1CCN(CC(=O)n2c3c(c4ccccc42)CCCC3)CC1	5	18*	0	-1	11	-2	-3	9	-6	6
CCCn1c(=N)c(S(=O)(=O)c2ccccc2)cc2c(=O)n3cccc(C)c3nc21	-4	15*	-1	1	-5	-3	-4	-1	-7	23*
Cc1ccc(C)c(C(=O)COC(=O)c2n[nH]c3ccccc23)c1	-4	/	/	1	-14	-1	/	/	/	/

Source: PubChem BioAssay (several laboratories)
